From ChEMBL document CHEMBL4513216, “Probing the Open Global Health Chemical Diversity Library for Multistage-Active Starting Points for Next-Generation Antimalarials” (ACS Infect Dis, 2020)

Assay: Toxicity liver stage against HepG2, at 10uM
Assay type: cell-based
Set-up: test concentration 10 uM, cell line HepG2-A16-CD81EGFP
Settings: human, HepG2-A16-CD81EGFP cells; read-out: INHIBITION
How it was run: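 Uninfected HepG2-A16-CD81EGFP cells, 3 × 10^3 per well, 1536-well, plated on prespotted compound at 10 μM final, parasite-free screening media added to match infected plates; puromycin 10 μM positive, DMSO 0.5% negative; run in parallel with 48 h PbLuc assay at 37 °C, 5% CO2; viability by CellTiter-Glo luminescence, normalized to controls.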

SMILES | cytotoxicity at 10 µM
Cc1ccc(CN2CCN(C)c3ncccc3C2)o1 | -79.6%
CN1CCN(C[C@H]2OC[C@@H]3CCN(C(=O)c4cnccn4)C[C@@H]32)CC1 | 12%
CCN(CC)C(=O)c1cnc(Sc2nccn2C)c(Cl)c1 | -61.1%
COc1ccc(CN2CCC3(CC2)NC(=O)CC3c2ccncc2)cc1 (stereo not given) | 5.97%
CCNC(=O)CCC(=O)NC1(c2cccc(Br)c2)CC1 | 8.64%
COC1CCN(S(=O)(=O)N2CCC3(CCCNC3=O)C2)CC1 (stereo not given) | 1.1%
CCS(=O)(=O)N1Cc2ccccc2CC1C(=O)OCc1cc(C)no1 (stereo not given) | -13%
Cc1ncsc1CN1CCC2(CC1)CC(=O)N(Cc1ccc(Cl)cc1)C2 | 6.83%
Cc1ccsc1CN1CCC(n2cc(C(O)c3ccccc3)nn2)CC1 (stereo not given) | 8.69%
CCn1cnnc1CNC(=O)c1cc(Cl)ccc1F | -7.75%
CCN1Cc2c(C(=O)NC(C)C(C)C)ncn2-c2ccccc2S1(=O)=O (stereo not given) | -66.3%
Cn1cnc2c1C(COCC1CC1)CN(Cc1ccc3c(c1)OCO3)C2 (stereo not given) | -12%
CSCCCN1CCN(c2ccc(Cl)cn2)CC1 | -5.52%
Cc1c(CN(C)c2cc(C3CCCNC3)ncn2)[nH]c2ccccc12 (stereo not given) | 1.99%
Cc1nn(CCn2ccnc2-c2cc3n(n2)CCCNC3)c(C)c1Cl | -8.52%
CC(C)(C)CC(=O)NCC(=O)Nc1ccn(Cc2ccccc2)n1 | 7.08%
COc1ccccc1C1CC(=O)Nc2nc(N3CCCCC3)sc21 (stereo not given) | 11.5%
CC(=O)NC1CC(C)(C)Cc2c1cnn2-c1cccc(F)c1 (stereo not given) | -144%
CCc1nc(C(=O)N2CCCC2)nn1-c1c(Cl)cccc1Cl | -2.04%
CCc1ccc(C2CC(=O)Nc3cc(OC)c(NS(C)(=O)=O)cc32)o1 (stereo not given) | 3.25%
O=S(=O)(Cc1ccccc1)NCc1nnc2n1CCC2 | 16.2%
Cn1cc(C(=O)N[C@@H]2CN(Cc3cccnc3)[C@@H]3CCCO[C@@H]32)cn1 | 1.18%
CCN(CC)c1ncc(CNC2CCc3nc(C)nn3C2)s1 (stereo not given) | 2.78%

SMILES | cytotoxicity at 10 µM
CC1(C)COCCN1C(=O)CCc1nc(-c2ccc(Cl)cc2)no1 | 25.4%
CC1(Cc2ccc3c(c2)OCO3)CCCN(S(=O)(=O)N2CCCC2)C1 (stereo not given) | -0.788%
CNS(=O)(=O)c1ccc(C(=O)N2CCCC2c2ccncc2)o1 (stereo not given) | -6.23%
CC(C)(C)OC(=O)N1CCCN(Cc2ccon2)c2ccccc21 | 11.1%
Cc1ccccc1CN1CCCC1c1cccc(Nc2nccs2)n1 (stereo not given) | 13.3%
CCC1(CNCc2ncc[nH]2)CCCC1 | -3.09%
CO[C@H]1C[C@@H](O)C12CCN(CCCOc1ccc(C(N)=O)cc1)CC2 | -5.66%
CCN1CC2(CC1=O)CN(C(C)=O)CCN(S(=O)(=O)CC)C2 (stereo not given) | -2.02%
O=C1Nc2ccccc2CN(CC=Cc2ccccc2)C12CCNC2 (stereo not given) | 2.96%
COCCNC(=O)c1cc(-c2cc[nH]n2)n2ccccc12 | 10.4%
O=C(NC1CC1)C1CCc2nnc(C3CC3)n21 (stereo not given) | 11.2%
Cc1cccc(C)c1Oc1ncccc1CNC(=O)C1COC(=O)N1 (stereo not given) | -4.65%
COC(=O)c1cc(OCC2CCC2)cc(C(=O)N[C@H]2CCCC[C@@H]2O)c1 | -2.94%
CCC1CN(CC(=O)NCCOC)CCO1 (stereo not given) | -12.9%
CC(C)CCCC(C)NC(=O)c1ccc(OCC(N)=O)cc1 (stereo not given) | 10.2%
Cc1ccc(-c2cccc(N3CCC(NC4CCOCC4)CC3)c2)cc1 | -12.3%
Cc1ccc(Sc2ccc(CN3CCC4(CC3)NCCNC4=O)o2)cc1 | -6.71%
COC(=O)c1ccccc1C(=O)N(CCN(C)C)Cc1sccc1C | -129%
Cc1noc(C)c1S(=O)(=O)NCC(O)c1ccc2c(c1)CCO2 (stereo not given) | 0.407%
COCc1cc(CC2(NC3CCN(C)CC3)COC2)no1 | -4.12%
Cc1ccc(C(C)NC(=O)Cc2c(C)nc3cc(=O)[nH]n3c2C)s1 (stereo not given) | -0.159%
Cc1cccc(C2CCCN2Cc2nc(N)nc(N(C)C)n2)c1C (stereo not given) | -12.5%
